In assay [1] the test system is Staphylococcus aureus. Nature of the assay: Growth inhibition against penicillin-susceptible Staphylococcus ATCC 25923 aureus after 24 hrs. The format is functional, organism-based. In outline: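 Well-diffusion plate: 10^8 suspension in PBS pH 7.4 swabbed on TSA; 6-mm wells loaded with 20 μg compound (from 1 mg/mL DMSO stock), penicillin G 20 μg as comparator; 37°C, 24 h; growth-inhibition zones read.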

The subject of assay [2] is Staphylococcus aureus. The assay is described as follows: Inhibition of cell wall biosynthesis in Staphylococcus aureus assessed as cytoplasmic membrane rupture. The class given is functional, organism-based. In outline:
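S. aureus ATCC 25923 lawns on TSA with 6-mm paper discs carrying 20 μg compound or penicillin G. SEM: after 24 h at 37°C, agar at the edge of inhibition zones cut out, glutaraldehyde-osmium fixed, gold/palladium coated, imaged for cell morphology. Light microscopy: after 4–5 h, cells lifted onto coverslips from zones, Gram-stained (safranin counterstain), viewed bright-field.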

Assay [3] relates to Staphylococcus aureus. Nature of the assay: Effect on DNA replication in Staphylococcus aureus ATCC 25923 assessed as inhibition of [3H]thymidine utilization after 30 mins relative to control. The format is functional. The arrangement: scale not given: the % may be the effect or the level left. The procedure, abridged:
(§1)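 Early log-phase cells in Luria Broth labelled with 3 μCi [methyl-3H]thymidine (DNA) or 3 μCi [5-3H]uridine (RNA), with or without drug at twice the MIC; ciprofloxacin (DNA) or rifampicin (RNA) as reference inhibitors, DMSO control. 50 μL samples taken at 5, 10, 20, 30, 45, 60 min into ice-cold 10% TCA; precipitated radioactivity by liquid scintillation, expressed relative to untreated control.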

For assay [4], the system named is Staphylococcus aureus. The assay is described as follows: Effect on RNA transcription in Staphylococcus aureus ATCC 25923 assessed as [3H]uridine incorporation after 20 mins relative to control. The format is functional. The procedure, abridged:
as §1

Assay [5] relates to Staphylococcus aureus. Nature of the assay: Growth inhibition against methicillin-susceptible Staphylococcus aureus ATCC 25923 after 2 hrs by agar dilution. The class given is functional, organism-based. For orientation: Agar dilution tests growth on a series of plates holding different concentrations.
In assay [6] the test system is Escherichia coli. Nature of the assay: Effect on pBR322 fragmentation at 5 to 100 uM after 24 hrs by agarose gel electrophoresis. The format is functional. The procedure, abridged: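 Supercoiled pBR322 (0.5 μg) in 50 mM sodium phosphate, pH 7.4, treated with 5–100 μM compound (added in DMSO; DMSO-only lane as control), 37°C for 24 h. Aliquots run on 1.2% agarose/TAE gel with ethidium bromide at 80 V/10 cm for 2.5 h, UV visualization of single- and double-strand breakage.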

Assay [7] relates to Staphylococcus aureus. Nature of the assay: Growth inhibition against […] Staphylococcus aureus ATCC 25923 after 2 hrs by agar dilution. The class given is functional, organism-based. The procedure, abridged:
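Log-phase overnight culture inoculated at 10^6 cfu/mL into fresh Mueller-Hinton broth and shaken 1 hr at 35°C. Compound in DMSO then added at 1, 5 or 10 times the MIC, with MIC set by agar dilution in Mueller-Hinton II agar read after 24 hr at 37°C. Growth was followed by viable counts from plated dilutions (colonies counted after 24 hr) and OD 630 nm.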

Assay [8] concerns Staphylococcus aureus. The assay is described as follows: Effect on fatty acid biosynthesis in Staphylococcus aureus RN4220 assessed as [3H]acetate uptake relative to control. The format is functional, organism-based. In outline:
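Strain RN4220 grown at 37 °C to A600 0.11 (1.3 x 10^7 cfu/mL), split into 5 mL tubes; drug added at 1x or 2x MIC (final DMSO 2%), penicillin G 2xMIC and no-drug controls. After 5 min, 3H-acetate added (4 μCi/mL); 0.8 mL aliquots at 15, 30, 45, 60 min extracted with chloroform/methanol; uptake compared with controls.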

Activity data for 4 compounds are collected here from ChEMBL document CHEMBL1147030, “N-thiolated beta-lactams: Studies on the mode of action and identification of a primary cellular target in Staphylococcus aureus” (2007).

The source made the active and inactive calls. The calls are words filed in the database; no cut-off is given here. Bounds are passed on as bounds.

As to `CC1(C)S[C@@H]2[C@H](NC(=O)Cc3ccccc3)C(=O)N2[C@H]1C(=O)O`, the result in assay [1] was inactive. Moreover, the outcome in assay [2] was Active.

Turning to `O=C(O)c1cn(C2CC2)c2cc(N3CCNCC3)c(F)cc2c1=O` [CIPROFLOXACIN], the Activity in assay [3] worked out at 65%.

`CO[C@H]1/C=C/O[C@@]2(C)Oc3c(C)c(O)c4c(O)c(c(/C=N/N5CCN(C)CC5)c(O)c4c3C2=O)NC(=O)/C(C)=C\C=C\[C@H](C)[C@H](O)[C@@H](C)[C@@H](O)[C@@H](C)[C@H](OC(C)=O)[C@@H]1C` [RIFAMPIN]: in assay [4], the Activity is reported as under 20%.

As to `CO[C@H]1C(=O)N(SC)[C@H]1c1ccccc1Cl`, the Activity in assay [3] is reported as over 90%; in assay [4], 80%. Also, the result in assay [5], in assay [1], in assay [7] and in assay [8] was Active. The result in assay [6] and in assay [2] was inactive.
